OXTR agonist: human OXTR agonism; CHO-OTR cells, Fluo-8 calcium fluorescence; normalized: DMSO 0%, oxytocin 100%; activation, % at 3 µM; 320,000 compounds, 0.32% hits; P30559; AID 2435;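 active means activation above the mean of all tested compounds plus 3 SD, cutoff set per screening run, cut at about 20% in these data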;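 further: peak over basal fluorescence ratio from a 100 s FLIPR kinetic read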
OX1R antag-1: blocks the human orexin 1 receptor; O43613; inhibition, % at 5 µM; 330,000 compounds, 0.43% hits; AID 434989; CHO/OX1R cells, Fluo-8 calcium fluorescence, orexin A;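 active means inhibition above its plate's threshold, mean inhibition of all tested compounds on the plate plus 3 SD, cut at about 37% in these data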
OXTR potentiator: potentiators of human oxytocin receptor. P30559. CHO-OTR cells, Fluo-8 calcium fluorescence, potentiator mode; 0% = oxytocin EC15, 100% = EC100. activation, % at 3 µM. 320,000 compounds, 0.061% hits. AID 2445;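 active means activation above that plate's cutoff, the mean activation of tested compounds plus 3 SD, cut at about 6.6% in these data, passing the limit was not always enough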
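Replication – single well per compound, singlicate · Assay system – CHO cell line stably expressing human OTR · Timing – 6 min pre-incubation, 100 s read · Measure – normalized max/min fluorescence ratio, % activation · Doses – 3.0 µM, one dose · Detection – Fluo-8 calcium dye fluorescence · Probe or stimulus – oxytocin near EC15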
CHO parental Ca: signal in parental CHO cells, OX1R antagonist counter-screen; parental CHO-K1, ATP-induced calcium, Fluo-8 fluorescence; inhibition, % at 5.6 µM; 330,000 compounds, 0.63% hits; AID 463079;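 active means inhibition above that plate's mean sample inhibition plus 3 SD, cut at about 26% in these data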
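Measured by: calcium-sensitive Fluo-8 fluorescence / Test system: CHO parental line / Controls: ATP-challenged DMSO wells low, unchallenged DMSO wells high / Measure: % inhibition / Compound: single nominal dose of 5.6 µM per compound / Replicates: single well per compound, no replicates / Reagent: ATP as calcium-mobilizing challenge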
OX1R antag-2: OX1R (human) antagonism; O43613; OX1R-expressing cells, FRET antagonist read-out; inhibition, % at 6.6 µM; 330,000 compounds, 1.8% hits; AID 485270; in the data active means inhibition mostly above about 38%, no sharp cut-off; inactive means mostly below about 40%
V1R ag counter: counter-screen for oxytocin receptor agonists: human V1a receptor agonists; P37288; CHO-V1R cells, Fluo-8 calcium fluorescence, agonist mode; 0% DMSO, 100% 3 nM vasopressin; activation, % at 3 µM; 320,000 compounds, 0.25% hits; AID 2797;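 active means activation above the mean activation of all tested compounds plus 3 SD, per screening run, cut at about 20% in these data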;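 further: signal is peak over basal fluorescence ratio across a 100 second FLIPR read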
Target sequence (P37288 whole entry, looked up): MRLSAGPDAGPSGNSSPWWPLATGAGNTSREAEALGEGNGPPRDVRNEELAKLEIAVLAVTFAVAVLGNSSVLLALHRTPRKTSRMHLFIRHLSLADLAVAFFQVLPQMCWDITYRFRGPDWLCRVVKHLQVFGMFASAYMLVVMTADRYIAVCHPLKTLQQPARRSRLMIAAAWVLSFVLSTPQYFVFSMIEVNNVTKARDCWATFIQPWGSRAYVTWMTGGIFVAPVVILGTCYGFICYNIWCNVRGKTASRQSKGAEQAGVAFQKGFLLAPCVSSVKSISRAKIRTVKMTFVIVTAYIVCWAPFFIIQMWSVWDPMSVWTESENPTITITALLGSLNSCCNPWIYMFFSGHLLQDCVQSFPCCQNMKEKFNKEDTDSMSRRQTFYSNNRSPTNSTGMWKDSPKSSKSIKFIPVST
Numbers stand for hits; . = inactive. The list is not random: actives were taken first. Their share in the collection is about 2.6%.

SMILES | OXTR agonist | OX1R antag-1 | OXTR potentiator | CHO parental Ca | OX1R antag-2 | V1R ag counter
COC(=O)c1c(C)[nH]c(C(=O)C(C)OC(=O)C2CC(=O)N(CCc3ccccc3)C2)c1C (centres undefined) | . | . | . | . | . | .
O=C(/C=C/c1ccc(OCCCF)cc1)Nc1ccnc(-c2ccncc2)n1 | . | . | . | . | 85 | .
O=C(CNC(=O)c1ccco1)N=Nc1c(O)[nH]c2ccc(Br)cc12 | . | . | . | . | 36 | .
OC(CNCCC1C=Nc2ccccc21)Cn1c2ccc(Cl)cc2c2cc(Cl)ccc21 (centres undefined) | . | . | . | 55.7 | . | .
N#C/C(C(=O)Nc1ccc(Cl)cc1)=C(/S)Nc1ccccc1 | . | . | . | . | . | .
Cc1ccc2c(c1)C1CC(C)(O2)N(c2cccc(C(=O)NC3CCN(Cc4ccccc4)CC3)c2)C(=O)N1 (centres undefined) | . | . | . | . | . | .
O=C1NCN(c2ccccc2)C12CCN(CCCC(c1ccc(F)cc1)c1ccc(F)cc1)CC2 | . | 40 | . | . | . | .
CCC(C(=O)N1CCOCC1)n1nc(C)c2c(C)n(-c3ccccc3)nc2c1=O (centres undefined) | . | . | . | . | . | .
CC(C)COc1ccc(S(=O)(=O)NNC(=O)c2cc3ccccc3o2)cc1 | . | . | . | 43 | . | .
COc1cc(C(=O)ON=C2C=C(C)C(=O)C(C)=C2)cc(OC)c1OC | . | . | . | . | 75.3 | .
CCN1/C(=C\C=C2\C(=O)N(C)C(=S)N2C)Sc2ccccc21 | . | . | . | . | . | .
CN(C(=O)CC1C(=O)NCCN1Cc1ccc(F)c(F)c1)C1CCOCC1 (centres undefined) | . | . | . | . | . | .
O=C(NCCCn1ccnc1)c1cc2cc([N+](=O)[O-])ccc2oc1=O | . | . | . | . | 69 | .
C/C(=N\Nc1ccc(F)cc1)c1ccc(N2CCOCC2)c(F)c1 | . | . | . | . | . | .
CN(C)c1ccc([N+](=O)[O-])cc1C(=O)O | . | . | . | . | . | .
C=C(C)CN(CC)C(=O)COc1ccc(S(=O)(=O)Nc2ccc(OC)cc2)cc1 | 29 | . | . | . | . | 24
O=c1[nH]c(-[n+]2ccccc2)c(/C=N/N=C(\[O-])c2ccccc2)s1 | . | . | . | . | 41.4 | .
O=C1c2cccnc2C(=O)N1Cc1ccccc1 | . | . | . | . | . | .
O=C(Nc1cccnc1)c1cc(-c2cc(Cl)ccc2O)n[nH]1 | . | . | . | . | 67.0 | .
COc1ccc(/C=N/NC(=O)c2ccoc2C)cc1COc1c(C)cccc1C | . | 51 | . | 74 | . | .
Cn1c(=O)[nH]c(=O)c2c1nc1n2CCCN1Cc1ccccc1 | . | . | . | . | . | .
Cc1ccc(NS(=O)(=O)c2ccc(C(=O)N3CCCC(C(F)(F)F)C3)cc2)cc1 (centres undefined) | 53 | 45 | . | . | . | 49
Cc1ccc(C)c(S(=O)(=O)NCCOc2nc(NC(C)C)nc(NC(C)C)n2)c1 | . | . | . | . | . | .
COC(=O)CCC(=O)OC1(C)C(=O)C=C2C=C(C3CC3)N(Cc3ccccc3)C=C2C1=O (centres undefined) | . | . | . | . | 75.8 | .
Cc1ccc(-c2noc(CSc3nnnn3C3CCCCC3)n2)cc1 | . | . | . | 37.9 | . | .
SMILES | OXTR agonist | OX1R antag-1 | OXTR potentiator | CHO parental Ca | OX1R antag-2 | V1R ag counter
CC(=O)c1cccc([N+](=O)[O-])c1 | . | . | . | . | . | .
COc1ccc2c(c1)C(=NN)c1cc(OC)ccc1-2 | . | . | . | . | 55 | .
CCc1nc(Nc2ccc(OC)c(OC)c2)c2nnn(Cc3ccccc3Cl)c2n1 | . | . | . | 30 | . | .
CCc1noc(C)c1C(=O)Nc1nc(-c2cccs2)cs1 | . | . | . | . | 51 | .
CC(C)N(Cc1nc(-c2ccccc2)no1)C(=O)CSc1ccccc1 | . | . | . | . | 39 | .
N#Cc1cc([N+](=O)[O-])ccc1NC(=O)COC(=O)CN1C(=O)C2CCCCC2C1=O (centres undefined) | . | . | . | . | 43 | .

Assay outcomes deposited in PubChem BioAssay by The Scripps Research Institute Molecular Screening Center.
